Measurements reported in PMC10692362 (Acta Pharmaceutica Sinica. B, 2023).

Tests used:
human ERβ LBD = human ERβ LBD (Homo sapiens, UniProt Q92731); experiment: Competitive fluorescence polarization binding assay, ERβ
ERβ [1] = target: T1, ERβ (Homo sapiens, UniProt Q92731); experiment: ER transcriptional activity; assay type: cell-based
ERα D538G = target: T2, ERα D538G (Homo sapiens, UniProt P03372, D538G); experiment: Immunoblot analysis of ERα degradation in T-47D^D538G cells; assay type: cell-based; conditions: 5 μmol/L over 12 h
T2 sequence (P03372 1-595 D538G): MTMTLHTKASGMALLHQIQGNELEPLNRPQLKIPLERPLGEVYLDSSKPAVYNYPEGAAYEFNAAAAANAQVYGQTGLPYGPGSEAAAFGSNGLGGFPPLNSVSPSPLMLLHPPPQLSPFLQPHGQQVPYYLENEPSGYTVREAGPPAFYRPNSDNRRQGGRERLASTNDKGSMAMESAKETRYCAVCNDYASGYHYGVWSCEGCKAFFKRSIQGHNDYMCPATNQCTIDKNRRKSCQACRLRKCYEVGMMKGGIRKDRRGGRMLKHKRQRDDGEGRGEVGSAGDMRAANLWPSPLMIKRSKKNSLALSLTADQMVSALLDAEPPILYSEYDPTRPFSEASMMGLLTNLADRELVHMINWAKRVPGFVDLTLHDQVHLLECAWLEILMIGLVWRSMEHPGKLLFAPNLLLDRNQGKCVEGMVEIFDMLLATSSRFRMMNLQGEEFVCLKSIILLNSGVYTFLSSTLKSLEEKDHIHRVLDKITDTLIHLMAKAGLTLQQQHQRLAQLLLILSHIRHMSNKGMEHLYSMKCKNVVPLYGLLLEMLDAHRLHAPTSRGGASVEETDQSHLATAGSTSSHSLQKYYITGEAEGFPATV

MCF-7 tumor xenograft = MCF-7 tumor xenograft model in BALB/c nude mice; assay type: in vivo
Summary of the method: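 Female BALB/c nude mice (15–18 g, 5 weeks old) received 1 × 10⁷ MCF-7 cells in 100 μL PBS into the right axillary mammary fat pad. Tumour volume (W² × L × 0.5) and body weight were measured every 2 days. Mice were sacrificed on Day 33. Tumours were assessed by IHC (Ki-67, ERα) and ERα Western blot.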

PK studies in mice = assay type: in vivo, BALB/c female mice
Summary of the method: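 Female BALB/c mice (n = 3/group) were dosed iv at 2 mg/kg in DMSO/PEG400/β-cyclodextrin/saline (5:40:10:45), ip at 4 mg/kg in DMSO/PEG400/saline (5:40:55), or po at 20 mg/kg in corn oil/DMSO (95:5). Blood was sampled at […]. Plasma was deproteinised with MeCN and analysed by LC/MS/MS, with three plasma samples per time point.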

[2] = target: T3, ERα Y537S and C381S–C417S–Y537S proteins (Homo sapiens, UniProt P03372, Y537S); experiment: Intact mass spectrometry to assess covalency; assay type: binding; conditions: 20 μmol/L compound : 1 μmol/L protein, 4 °C overnight
T3 sequence (P03372 305-554 Y537S): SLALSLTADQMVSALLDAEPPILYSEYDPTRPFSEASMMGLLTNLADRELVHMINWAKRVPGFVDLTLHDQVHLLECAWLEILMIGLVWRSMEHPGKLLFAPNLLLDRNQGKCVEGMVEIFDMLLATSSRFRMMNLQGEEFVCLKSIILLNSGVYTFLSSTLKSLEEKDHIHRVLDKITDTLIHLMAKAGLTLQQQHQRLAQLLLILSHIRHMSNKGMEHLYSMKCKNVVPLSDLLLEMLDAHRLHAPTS

T-47D^Y537S cells = experiment: Cell viability assay; assay type: cell-based, human; conditions: Homo sapiens, 72 h, read-out: T-47D^Y537S IC50
ERβ [3] = target: T1, ERβ; assay type: cell-based; conditions: 5 μmol/L, HEK-293T cells
Summary of the method: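 Transfected HEK-293T cells treated with test compound; ERβ protein assessed by immunoblot. Lysates prepared with RIPA buffer, resolved by SDS-PAGE and transferred to PVDF. Membranes blocked in 5% skim milk and developed by ECL, with β-actin as loading control.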

MCF-7 cells = experiment: Cell viability assay; assay type: cell-based, human
LCC-2 cells = experiment: Cell viability assay on tamoxifen-resistant LCC-2 cells; assay type: cell-based; conditions: Homo sapiens, LCC2, read-out: LCC-2 IC50
T-47D cells = experiment: Cell viability assay; assay type: cell-based, human; conditions: Homo sapiens, T47D, 72 h, read-out: T-47D IC50
[4] = female, BALB/c, mouse, plasma, ip, 4 mg/kg
[5] = female, BALB/c, mouse, plasma, iv, 2 mg/kg
[6] = female, BALB/c, mouse, plasma, po, 20 mg/kg

T1 sequence (Q92731 whole entry): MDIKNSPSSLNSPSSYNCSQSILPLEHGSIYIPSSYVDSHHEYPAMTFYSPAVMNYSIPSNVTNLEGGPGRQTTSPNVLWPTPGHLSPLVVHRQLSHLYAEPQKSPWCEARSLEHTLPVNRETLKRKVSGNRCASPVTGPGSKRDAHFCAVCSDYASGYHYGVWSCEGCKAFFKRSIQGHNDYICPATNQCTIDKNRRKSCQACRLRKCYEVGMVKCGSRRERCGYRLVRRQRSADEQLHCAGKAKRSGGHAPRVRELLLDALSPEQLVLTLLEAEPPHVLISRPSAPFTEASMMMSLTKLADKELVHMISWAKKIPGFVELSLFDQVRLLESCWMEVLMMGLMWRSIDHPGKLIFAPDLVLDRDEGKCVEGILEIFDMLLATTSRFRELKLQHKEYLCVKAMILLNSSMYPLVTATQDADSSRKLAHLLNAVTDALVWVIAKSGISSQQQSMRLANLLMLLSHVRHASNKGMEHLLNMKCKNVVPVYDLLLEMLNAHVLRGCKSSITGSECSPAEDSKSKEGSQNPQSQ
Chain of human ERβ LBD (Q92731 264-498 limits assumed): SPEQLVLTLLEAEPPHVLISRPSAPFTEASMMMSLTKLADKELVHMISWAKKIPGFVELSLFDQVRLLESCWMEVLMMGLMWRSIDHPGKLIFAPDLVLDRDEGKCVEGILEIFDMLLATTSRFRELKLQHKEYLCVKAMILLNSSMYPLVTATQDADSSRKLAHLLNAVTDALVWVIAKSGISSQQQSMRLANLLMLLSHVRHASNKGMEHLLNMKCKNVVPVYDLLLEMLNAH

## CC(C)=CC(=O)Nc1ccc(C2=C(c3ccc(O)cc3)C3OC2CC3S(=O)(=O)N(CC(F)(F)F)c2ccc(O)cc2)cc1 (centres unmarked) [Compound 29c, N-(4-(3-(4-Hydroxyphenyl)-5-(N-(4-hydroxyphenyl)-N-(2,2,2-trifluoroethyl)sulfamoyl)-7-oxabicyclo[2.2.1]hept-2-en-2-yl)phenyl)-3-methylbut-2-enamide]
Human ERβ LBD
  Ki: 10.9 nM
Human ERβ LBD; IC50 estradiol/IC50 compound × 100, estradiol = 100%
  RBA ERβ: 0.61 ± 0.11%
ERβ [1]; control as 0%, 10 nmol/L E2 as 100%
  Agonist mode ERβ Eff (%E2): 19 ± 1 %E2
ERβ [1]; with 10 nmol/L 17β-estradiol
  Antagonist mode ERβ Eff (%E2): 27 ± 2 %E2
ERα D538G
  ERα degradation time course, T-47D^D538G: completely degraded
MCF-7 tumor xenograft; 4 mg/kg ip
  ERα level in xenograft tumors (IHC, Western blot): significantly degrade ERα
MCF-7 tumor xenograft; 4 mg/kg ip every other day, Day 32
  TGI (tumor growth inhibition): 92%
MCF-7 tumor xenograft; both at 2 mg/kg
  Tumor weight, 29c compared with Ful: no statistically significant difference in tumor weight
MCF-7 tumor xenograft; heart, liver, spleen, kidney, ip administration
  H&E analysis of main visceral organs: did not show significant changes in the main visceral organs
MCF-7 tumor xenograft; ip 2 or 4 mg/kg every other day
  Body weight of mice: did not apparently reduce mice body weight
MCF-7 tumor xenograft; ip administration
  Tumor cell proliferation (Ki-67 IHC): significantly reduced tumor cell proliferation
MCF-7 tumor xenograft; ip dose of 2 or 4 mg/kg
  Tumor growth inhibition activity: significant tumor growth inhibition
PK studies in mice; [4]
  AUC: 960 ng·h/mL
  Cmax: 352 ng/mL
  Tmax: 0.167 h
  half-life: 6.38 h
PK studies in mice; [5]
  AUC: 1210 ng·h/mL
  Cmax: 1420 ng/mL
  Tmax: 0.083 h
  Vd: 4.5 L/kg
  clearance: 27.7 mL/min/kg
  half-life: 2.77 h
PK studies in mice; [6]
  AUC: 360 ng·h/mL
  Cmax: 153 ng/mL
  Tmax: 0.5 h
  half-life: 5.81 h
PK studies in mice; mice
  Oral bioavailability: insufficient oral bioavailability
[2]
  Covalent adduct with ERα (intact MS): specifically and covalently bound to residue C530
T-47D^Y537S cells
  IC50: 880 ± 150 nM
ERβ [3]
  ERβ degradation (immunoblot): no degradation capacity for ERβ
MCF-7 cells
  fold higher potency than 4-OHT, MCF-7: 12 fold
MCF-7 cells; Homo sapiens, MCF7, 72 h, read-out: MCF-7 IC50
  IC50: 56 ± 4 nM
MCF-7 cells; compared with fulvestrant
  fold higher potency than Ful, MCF-7: 2.5 fold
LCC-2 cells
  IC50: 2100 ± 370 nM
T-47D cells
  IC50: 870 ± 150 nM
